# Tests used:
# D(2) dopamine receptor = D(2) dopamine receptor (Rattus norvegicus, UniProt P61169); experiment: Displacement of [3H]-spiperone from Dopamine receptor D2 from rat striatal membranes; assay type: cell membranes, Membrane
# In short: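 [3H]spiperone displacement from rat striatal membranes (D2). Five test-drug concentrations over three decades, in triplicate, two full curves; IC50 from log concentration-effect curves, reported as logarithmic mean of at least two determinations.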
# [1] = biological target: T1, Adrenergic receptor alpha-1 (Rattus norvegicus, UniProt P15823+P23944+P43140); experiment: Displacement of [3H]prazosin from Alpha-1 adrenergic receptor of whole rat brain membranes; assay type: cell membranes, Membrane
# T1 sequence (P15823 whole entry): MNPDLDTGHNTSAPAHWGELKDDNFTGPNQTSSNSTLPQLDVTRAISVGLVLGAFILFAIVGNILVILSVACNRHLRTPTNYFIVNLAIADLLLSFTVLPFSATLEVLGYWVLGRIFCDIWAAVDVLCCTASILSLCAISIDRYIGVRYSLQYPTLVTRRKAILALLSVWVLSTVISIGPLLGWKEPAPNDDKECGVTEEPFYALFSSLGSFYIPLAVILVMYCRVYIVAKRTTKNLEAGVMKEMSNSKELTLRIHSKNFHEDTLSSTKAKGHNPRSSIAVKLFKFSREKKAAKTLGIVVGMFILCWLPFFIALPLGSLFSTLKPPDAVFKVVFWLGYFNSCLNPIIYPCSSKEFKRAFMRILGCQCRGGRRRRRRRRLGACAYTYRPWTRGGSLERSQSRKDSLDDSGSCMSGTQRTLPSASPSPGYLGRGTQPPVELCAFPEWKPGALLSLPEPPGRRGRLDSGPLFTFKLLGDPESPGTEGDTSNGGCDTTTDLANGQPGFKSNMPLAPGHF
# T1 sequence (P23944 whole entry): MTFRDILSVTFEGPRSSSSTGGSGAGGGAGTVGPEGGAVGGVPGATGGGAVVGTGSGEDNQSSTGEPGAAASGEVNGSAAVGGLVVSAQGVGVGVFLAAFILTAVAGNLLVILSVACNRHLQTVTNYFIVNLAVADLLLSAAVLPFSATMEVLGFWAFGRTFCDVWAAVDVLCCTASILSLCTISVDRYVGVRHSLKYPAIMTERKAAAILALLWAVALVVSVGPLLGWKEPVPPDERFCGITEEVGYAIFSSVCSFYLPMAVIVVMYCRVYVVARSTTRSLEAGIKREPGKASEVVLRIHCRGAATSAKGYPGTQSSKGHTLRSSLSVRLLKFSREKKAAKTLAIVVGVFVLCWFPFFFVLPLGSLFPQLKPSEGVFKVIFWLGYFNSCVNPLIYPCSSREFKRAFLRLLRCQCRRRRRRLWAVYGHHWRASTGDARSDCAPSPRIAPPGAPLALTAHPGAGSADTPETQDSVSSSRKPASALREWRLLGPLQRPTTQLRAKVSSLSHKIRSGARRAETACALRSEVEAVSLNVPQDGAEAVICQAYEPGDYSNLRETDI
# T1 sequence (P43140 whole entry): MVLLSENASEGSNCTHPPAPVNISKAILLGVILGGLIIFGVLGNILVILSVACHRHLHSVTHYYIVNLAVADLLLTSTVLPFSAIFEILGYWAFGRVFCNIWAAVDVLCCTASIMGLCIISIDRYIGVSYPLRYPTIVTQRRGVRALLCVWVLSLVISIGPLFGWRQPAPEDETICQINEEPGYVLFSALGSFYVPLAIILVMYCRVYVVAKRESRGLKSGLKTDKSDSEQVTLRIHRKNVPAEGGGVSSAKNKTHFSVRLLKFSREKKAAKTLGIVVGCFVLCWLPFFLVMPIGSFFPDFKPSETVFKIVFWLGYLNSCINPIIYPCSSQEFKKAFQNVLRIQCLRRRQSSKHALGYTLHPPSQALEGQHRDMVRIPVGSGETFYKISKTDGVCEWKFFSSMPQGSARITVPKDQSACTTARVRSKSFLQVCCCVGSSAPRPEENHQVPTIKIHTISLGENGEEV
# In short: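 α1 adrenoceptor binding measured as displacement of [3H]prazosin from whole rat brain membranes. Five test-drug concentrations spanning three decades in triplicate, two full curves; IC50 from log concentration-effect curves, logarithmic mean of at least two determinations.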
# Rattus norvegicus [2] = experiment: Compound was evaluated for the inhibition of quipazine-induced head twitches after 2 hr (administered subcutaneously); 0.012-0.095; assay type: functional; details: sc
# Rattus norvegicus [3] = experiment: Compound was evaluated for the inhibition of pergolide-induced reactions after 2 hr (administered subcutaneously); 12-50; assay type: functional; details: sc
# In short: (§1)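 Male Wistar rats with unilateral 6-OHDA lesions; test drug sc 2 h before pergolide (0.05 µmol/kg sc) to induce contralateral circling. Effect of each dose expressed as percent of mean of control sessions 1 week before and 1 week after, per rat; at least four rats per dose; ED50 by log-probit analysis.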
# Rattus norvegicus [4] = experiment: Compound was evaluated for the inhibition of quipazine-induced head twitches after 24 hr (administered perorally); 0.0091-0.16; details: po
# [5] = biological target: Serotonin 2 (5-HT2) receptor (Rattus norvegicus, UniProt P30994+P08909+P14842); experiment: Displacement of [3H]ketanserin from 5-hydroxytryptamine 2 receptor from rat cortical membranes.; assay type: cell membranes, Membrane
# In short: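 [3H]ketanserin displacement from rat cortical membranes (5-HT2). Five concentrations across three decades in triplicate, two full curves; IC50 estimated on a log-concentration scale, given as logarithmic mean of at least two determinations.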
# Rattus norvegicus [6] = experiment: Compound was evaluated for the inhibition of quipazine-induced head twitches after 24 h (administered perorally); 0.031-0.20; assay type: functional; details: po
# Rattus norvegicus [7] = experiment: Compound was evaluated for the inhibition of quipazine-induced head twitches after 2 hr (administered subcutaneously); 0.072-0.45; assay type: functional; details: sc
# Rattus norvegicus [8] = experiment: Compound was evaluated for the inhibition of pergolide-induced reactions after 2 hr (administered subcutaneously); 9.7-87; assay type: functional; details: sc; in short: as §1
# Rattus norvegicus [9] = experiment: Compound was evaluated for the inhibition of pergolide-induced reactions after 2 hr (administered subcutaneously); 9.7-87; details: sc
# Mus musculus [10] = species: Mus musculus; experiment: Compound was evaluated for the inhibition of isolation-induced aggression at a threshold of 180 seconds
# Rattus norvegicus [11] = experiment: Compound was evaluated for the inhibition of pergolide-induced reactions after 2 hr (administered subcutaneously); assay type: functional; details: sc; in short: as §1
# Rattus norvegicus [12] = experiment: Compound was evaluated for the inhibition of quipazine-induced head twitches after 2 hr (administered subcutaneously); 0.056-0.18; assay type: functional; details: sc
# [13] = biological target: T2, Alpha-1A adrenergic receptor (Rattus norvegicus, UniProt P43140); experiment: Compound was tested for the displacement of [3H]prazosin from alpha-1 adrenergic receptor of rat whole brain membranes
# T2 sequence (P43140 whole entry): T1 sequence (P43140 whole entry)
# Rattus norvegicus [14] = experiment: Compound was evaluated for the inhibition of quipazine-induced head twitches after 24 hr (administered subcutaneously); 0.35-2.7; assay type: functional; details: sc
# Mus musculus [15] = species: Mus musculus; experiment: Compound was evaluated for the inhibition of isolation-induced aggression at a threshold of, 90 seconds
# Rattus norvegicus [16] = experiment: Compound was evaluated for the inhibition of pergolide-induced reactions after 2 hr (administered subcutaneously); 1.8-14.4; assay type: functional; details: sc; in short: as §1
# Rattus norvegicus [17] = experiment: Compound was evaluated for the inhibition of quipazine-induced head twitches after 2 h (administered subcutaneously); 0.011-0.12; assay type: functional; details: sc
# Mus musculus [18] = species: Mus musculus; experiment: Compound was evaluated for the inhibition of isolation-induced aggression at a threshold of, 90 seconds; 1.3-2.9; assay type: functional
# In short: (§2)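 Isolated male NMRI mice (3 weeks) trained to attack a nonaggressive intruder of the same strain; only mice with attack latency <25 s included. Pretested just before dosing and 2 h after sc test substance; observation maximum 180 s; at least eight mice per dose.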
# Rattus norvegicus [19] = experiment: Compound was evaluated for the inhibition of quipazine-induced head twitches after 24 hr (administered subcutaneously); 0.014-0.48; details: sc
# Mus musculus [20] = species: Mus musculus; experiment: Compound was evaluated for the inhibition of isolation-induced aggression at a threshold of 180 seconds; 1.1-2.6; assay type: functional; in short: as §2
# Rattus norvegicus [21] = experiment: Compound was evaluated for the inhibition of quipazine-induced head twitches after 24 hr (administered perorally); 0.12-0.57; assay type: functional; details: po
# Mus musculus [22] = species: Mus musculus; experiment: Compound was evaluated for the inhibition of isolation-induced aggression at a threshold of 180 seconds; 2.3-12.4; assay type: functional
# Mus musculus [23] = species: Mus musculus; experiment: Compound was evaluated for the inhibition of isolation-induced aggression at a threshold of, 90 seconds; 3.5-18.4; assay type: functional
# Chain of D(2) dopamine receptor (P61169 whole entry): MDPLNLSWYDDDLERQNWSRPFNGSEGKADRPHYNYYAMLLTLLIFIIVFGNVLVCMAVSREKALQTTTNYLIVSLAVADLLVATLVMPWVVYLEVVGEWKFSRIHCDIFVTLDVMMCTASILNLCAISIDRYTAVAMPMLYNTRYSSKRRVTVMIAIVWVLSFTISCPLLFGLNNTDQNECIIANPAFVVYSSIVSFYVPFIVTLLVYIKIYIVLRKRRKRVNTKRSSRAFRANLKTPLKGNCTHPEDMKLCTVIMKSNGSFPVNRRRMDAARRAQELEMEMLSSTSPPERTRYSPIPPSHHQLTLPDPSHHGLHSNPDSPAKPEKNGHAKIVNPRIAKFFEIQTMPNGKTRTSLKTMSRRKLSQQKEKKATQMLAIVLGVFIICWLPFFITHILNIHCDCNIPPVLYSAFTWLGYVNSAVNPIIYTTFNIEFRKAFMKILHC
compound,measurement,setting,value
O=C1NCCN1CCN1CCC(c2cn(-c3ccc(F)cc3)c3cc(F)ccc23)CC1,IC50,D(2) dopamine receptor,36 nM
same,IC50,[1],2.2 nM
same,ED50,Rattus norvegicus [2],0.034 µmol/kg
same,ED50,Rattus norvegicus [3],25 µmol/kg
same,ED50,Rattus norvegicus [4],0.038 µmol/kg
same,IC50,[5],0.73 nM
Cc1c(C2CCN(CCN3CCNC3=O)CC2)c2ccccc2n1-c1ccc(F)cc1,IC50,[1],76 nM
same,ED50,Rattus norvegicus [6],0.078 µmol/kg
same,ED50,Rattus norvegicus [7],0.18 µmol/kg
same,ED50,Rattus norvegicus [8],29 µmol/kg
same,ED50,Rattus norvegicus [9],29 µmol/kg
same,IC50,[5],0.59 nM
Cc1nc2sccn2c(=O)c1CCN1CCC(=C(c2ccc(F)cc2)c2ccc(F)cc2)CC1 [RITANSERIN],ED50,Mus musculus [10],> 10 µmol/kg
same,ED50,Rattus norvegicus [11],> 21 µmol/kg
same,ED50,Rattus norvegicus [12],0.1 µmol/kg
same,IC50,[13],47 nM
same,ED50,Rattus norvegicus [14],0.98 µmol/kg
same,ED50,Mus musculus [15],> 10 µmol/kg
O=C1NCCN1CCN1CCC(c2cn(-c3ccc(F)cc3)c3ccccc23)CC1,ED50,Rattus norvegicus [16],5.1 µmol/kg
same,IC50,[1],3 nM
same,ED50,Rattus norvegicus [17],0.036 µmol/kg
same,ED50,Mus musculus [18],1.9 µmol/kg
same,ED50,Rattus norvegicus [19],0.082 µmol/kg
same,ED50,Mus musculus [20],1.7 µmol/kg
same,ED50,Rattus norvegicus [21],0.26 µmol/kg
same,IC50,[5],0.72 nM
c1cc2c(c(N3CCNCC3)c1)OCCO2 [ELTOPRAZINE],ED50,Mus musculus [22],5.4 µmol/kg
same,ED50,Mus musculus [23],8 µmol/kg

# — ChEMBL document CHEMBL1125563, “Selective, centrally acting serotonin 5-HT2 antagonists. 1. 2- and 6-substituted 1-phenyl-3-(4-piperidinyl)-1H-indoles” (J Med Chem, 1992)
